# Bioassay records (PubChem)
# Only a sample is shown.
# HKDC1 activator: activators of human hexokinase HKDC1 | recombinant HKDC1, G6PDH/diaphorase resazurin fluorescence; stronger effect = lower value | activity change, negative = activation, % at 20 µM | 340,000 compounds, 0.056% hits | AID 493187;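 active = activation of 40% or more at 20 µM, a change of -40% or lower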
#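 Material: in-house human HKDC1 enzyme, G6PDH and diaphorase coupling enzymes | Quantity: HKDC1 at 5 µg/mL final | Medium: Tris buffer at pH 8.0 containing MgCl2 | Compound dosing: 20 µM single dose | Schedule: 90 min reaction at room temperature, dark | Measured by: Resorufin fluorescence, 525/613 nm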
# A number is an active result; 0 = inactive.
SMILES,HKDC1 activator
Cc1cccc(N2C(=O)NC(=O)/C(=C\c3cc(C)n(-c4sc5c(c4C#N)CCCC5)c3C)C2=O)c1C,0
Cc1ccc(OP2(=O)Nc3cc(C)c(C)cc3S2)cc1 (centres undefined),-40.7
Nc1cnn(-c2ccccc2)c(=O)c1Cl,0
Cn1ncnc2c(=O)n(C)c(=O)nc1-2,0
COc1cc2c(cc1OC)-c1c(OC)c(OC)c(OC)c3ccnc(c13)C2=O,0
